In ChEMBL document CHEMBL2046296, “Synthesis and antidepressant activity of arylalkanol-piperidine derivatives as triple reuptake inhibitors” (Eur J Med Chem, 2012):

How the values were obtained:
[1] = Elimination half life in Sprague-Dawley rat at 10 mg/kg, po; assay type: ADME, organism-based; set-up: dose 10 mg/kg, route oral; conditions: in vivo, read-out: beta t1/2 (converted)
Outline: (§1)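 Male SD rats, three per group, fasted overnight until 6 h post-dose, received a single oral dose of 10 mg/kg. Heparinized blood was drawn at 5, 15 and 30 min and at 1, 2, 4, 6, 8, 12 and 24 h. Plasma was frozen and analysed by LC/MS/MS for Cmax, Tmax, terminal t1/2 and AUC0-inf.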

[2] = molecular target: 5-hydroxytryptamine receptor 2B (Homo sapiens) (UniProt P41595); test: Displacement of [3H]Mesulergine from human recombinant 5HT2B receptor expressed in CHO cells at 10 uM after 30 mins by liquid scintillation counting; assay type: cell-based
Outline: (§2)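 Radioligand binding panel run by a contract lab (CEREP). Percent inhibition of specific radioligand binding was measured at a single primary test concentration of 10.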

[3] = test system: Mus musculus; test: Antidepressant activity in po dosed mouse assessed as decrease in immobility administered 30 mins prior to testing by tail suspension test relative to vehicle control; assay type: functional, organism-based
Outline: (§3)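 Oral doses of 10–50 mg/kg (three doses) were given once, 30 min before testing. Mice were hung by adhesive tape 1 cm from the tail tip, 75 cm above the tabletop. Immobility was recorded for 5 min, scored blind, 10–12 mice per group, against vehicle controls. One-way ANOVA with Scheffe post hoc test; p<0.05 significant.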

[4] = molecular target: 5-hydroxytryptamine receptor 5A (Homo sapiens) (UniProt P47898); test: Displacement of [3H]LSD from 5HT5A receptor at 10 uM; outline: as §2
[5] = AUC (0 to infinity) in Sprague-Dawley rat at 1 mg/kg, iv; assay type: ADME, organism-based; set-up: time infinity, dose 1 mg/kg, route intravenous; conditions: plasma
Outline: (§4)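 Male SD rats, three per group, fasted overnight until 6 h after dosing, were given a single 1 mg/kg iv dose into the femoral vein. Blood was sampled at 5, 15 and 30 min and at 1, 2, 4 and 6 h. Plasma was stored frozen and assayed by LC/MS/MS.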

[6] = Cmax in Sprague-Dawley rat at 10 mg/kg, po; assay type: ADME, organism-based; set-up: dose 10 mg/kg, route oral; conditions: in vivo; outline: as §1
[7] = molecular target: 5-hydroxytryptamine receptor 2A (Homo sapiens) (UniProt P28223); test: Displacement of [3H]Ketanserin from human recombinant 5HT2A receptor expressed in CHO cells at 10 uM after 15 mins by liquid scintillation counting; assay type: cell-based; outline: as §2
[8] = test system: Mus musculus; test: Antidepressant activity in mouse assessed as decrease in immobility at 50 mg/kg, po administered 30 mins prior to testing by tail suspension test relative to vehicle control; assay type: functional; set-up: scale not given: the % may be the effect or the level left; outline: as §3
[9] = molecular target: 5-hydroxytryptamine receptor 6 (Homo sapiens) (UniProt P50406); test: Displacement of [3H]LSD from human recombinant 5HT6 receptor expressed in HEK293 cells at 10 uM after 60 mins by liquid scintillation counting; assay type: cell-based; outline: as §2
[10] = molecular target: T1, Muscarinic acetylcholine receptor M2 (Homo sapiens) (UniProt P08172); test: Displacement of [3H]AF-DX384 from M2 receptor at 10 uM; outline: as §2
T1 sequence (whole entry): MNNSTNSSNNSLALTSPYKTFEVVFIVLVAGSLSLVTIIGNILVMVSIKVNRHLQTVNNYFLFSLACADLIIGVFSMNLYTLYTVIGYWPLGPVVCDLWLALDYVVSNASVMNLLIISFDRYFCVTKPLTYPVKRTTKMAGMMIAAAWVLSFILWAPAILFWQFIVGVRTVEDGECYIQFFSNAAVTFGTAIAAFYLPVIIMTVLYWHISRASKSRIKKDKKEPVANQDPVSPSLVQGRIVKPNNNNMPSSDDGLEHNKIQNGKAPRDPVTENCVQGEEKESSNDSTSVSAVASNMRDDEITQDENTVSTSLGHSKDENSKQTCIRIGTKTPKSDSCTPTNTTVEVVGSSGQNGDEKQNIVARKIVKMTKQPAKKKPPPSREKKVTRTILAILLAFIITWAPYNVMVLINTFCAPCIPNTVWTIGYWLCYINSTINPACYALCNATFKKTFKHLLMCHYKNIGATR

[11] = Elimination half life in Sprague-Dawley rat at 1 mg/kg, iv; assay type: ADME, organism-based; set-up: dose 1 mg/kg, route intravenous; conditions: in vivo, read-out: beta t1/2 (converted); outline: as §4
[12] = molecular target: 5-hydroxytryptamine receptor 7 (Homo sapiens) (UniProt P34969); test: Displacement of [3H]LSD from human recombinant 5HT7 receptor expressed in CHO cells at 10 uM after 120 mins by liquid scintillation counting; assay type: cell-based; outline: as §2
[13] = molecular target: Histamine H1 receptor (Cavia porcellus) (UniProt P31389); test: Displacement of [3H]Pyrilamin from guinea pig histamine H1 receptor at 10 uM after 10 mins by liquid scintillation counting; outline: as §2
[14] = Oral bioavailability in Sprague-Dawley rat at 10 mg/kg; assay type: ADME, organism-based; conditions: in vivo
Outline: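 Bioavailability in male SD rats (n=3 per group, fasted overnight to 6 h post-dose) came from a 10 mg/kg oral dose and a 1 mg/kg iv dose via the femoral vein. Plasma drug levels over time were measured by LC/MS/MS.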

[15] = test system: Mus musculus; test: Antidepressant activity in mouse assessed as decrease in immobility at 20 mg/kg, po administered 30 mins prior to testing by tail suspension test relative to vehicle control; assay type: functional; set-up: scale not given: the % may be the effect or the level left; outline: as §3
[16] = AUC (0 to infinity) in Sprague-Dawley rat at 10 mg/kg, po; assay type: ADME, organism-based; set-up: time infinity, dose 10 mg/kg, route oral; conditions: plasma; outline: as §1
[17] = molecular target: Adrenergic receptor alpha-1 (Rattus norvegicus) (UniProt P15823+P23944+P43140); test: Displacement of [3H]Prazosin from rat alpha1 adrenergic receptor at 10 uM after 60 mins by liquid scintillation counting; outline: as §2
[18] = Tmax in Sprague-Dawley rat at 10 mg/kg, po; assay type: ADME, organism-based; set-up: dose 10 mg/kg, route oral; conditions: in vivo; outline: as §1
[19] = Cmax in Sprague-Dawley rat at 1 mg/kg, iv; assay type: ADME, organism-based; set-up: dose 1 mg/kg, route intravenous; conditions: in vivo; outline: as §4
[20] = molecular target: Adrenergic receptor alpha-1 (Rattus norvegicus, UniProt P15823+P23944+P43140); test: Displacement of [3H]Prazosin from rat alpha1 adrenergic receptor after 60 mins by liquid scintillation counting
Outline: (§5)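 A primary screen at a single concentration was run first; compounds giving >80% inhibition of radioligand binding went on to full concentration–response curves to obtain IC50 (CEREP contract assay).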

[21] = molecular target: D(1A) dopamine receptor (Homo sapiens, UniProt P21728); test: Displacement of [3H]SCH23390 from dopamine D1 receptor; outline: as §5
Chain of D(1A) dopamine receptor (P21728 whole entry): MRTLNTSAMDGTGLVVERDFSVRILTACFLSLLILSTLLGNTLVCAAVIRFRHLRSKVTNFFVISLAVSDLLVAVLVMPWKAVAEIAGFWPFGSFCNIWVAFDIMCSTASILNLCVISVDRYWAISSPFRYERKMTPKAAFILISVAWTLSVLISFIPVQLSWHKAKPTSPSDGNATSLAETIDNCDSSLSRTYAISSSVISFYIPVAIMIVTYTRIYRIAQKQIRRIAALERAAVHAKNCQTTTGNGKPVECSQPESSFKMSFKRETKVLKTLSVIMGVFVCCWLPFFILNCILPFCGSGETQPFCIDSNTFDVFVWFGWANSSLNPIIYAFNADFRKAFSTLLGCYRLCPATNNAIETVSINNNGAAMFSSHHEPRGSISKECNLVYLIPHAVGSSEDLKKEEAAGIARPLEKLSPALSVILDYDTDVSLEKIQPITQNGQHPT

Chain of 5-hydroxytryptamine receptor 5A (Homo sapiens) (P47898 whole entry): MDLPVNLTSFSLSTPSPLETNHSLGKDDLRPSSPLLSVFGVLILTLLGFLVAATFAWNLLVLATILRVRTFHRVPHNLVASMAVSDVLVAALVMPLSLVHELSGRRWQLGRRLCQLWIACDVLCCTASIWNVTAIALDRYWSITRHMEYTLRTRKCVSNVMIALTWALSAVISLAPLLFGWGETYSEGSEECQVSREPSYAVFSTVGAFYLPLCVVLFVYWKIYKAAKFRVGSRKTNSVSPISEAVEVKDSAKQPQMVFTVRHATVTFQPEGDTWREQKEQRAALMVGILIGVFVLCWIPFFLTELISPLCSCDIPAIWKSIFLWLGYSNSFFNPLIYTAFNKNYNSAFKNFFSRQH
Chain of Histamine H1 receptor (Cavia porcellus) (P31389 whole entry): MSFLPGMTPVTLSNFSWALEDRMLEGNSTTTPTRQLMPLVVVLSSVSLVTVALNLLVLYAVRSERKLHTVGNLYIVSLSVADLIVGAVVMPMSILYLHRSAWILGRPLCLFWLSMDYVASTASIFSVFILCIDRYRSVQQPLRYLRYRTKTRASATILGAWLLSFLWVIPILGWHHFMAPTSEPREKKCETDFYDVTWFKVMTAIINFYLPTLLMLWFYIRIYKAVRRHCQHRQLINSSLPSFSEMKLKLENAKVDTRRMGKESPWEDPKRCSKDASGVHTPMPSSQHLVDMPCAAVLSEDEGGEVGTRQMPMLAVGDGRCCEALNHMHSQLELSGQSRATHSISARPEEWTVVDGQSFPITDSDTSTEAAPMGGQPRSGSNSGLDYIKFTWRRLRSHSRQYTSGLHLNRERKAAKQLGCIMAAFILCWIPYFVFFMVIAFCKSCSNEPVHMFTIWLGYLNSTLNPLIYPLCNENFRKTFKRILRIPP
Chain of 5-hydroxytryptamine receptor 6 (Homo sapiens) (P50406 whole entry): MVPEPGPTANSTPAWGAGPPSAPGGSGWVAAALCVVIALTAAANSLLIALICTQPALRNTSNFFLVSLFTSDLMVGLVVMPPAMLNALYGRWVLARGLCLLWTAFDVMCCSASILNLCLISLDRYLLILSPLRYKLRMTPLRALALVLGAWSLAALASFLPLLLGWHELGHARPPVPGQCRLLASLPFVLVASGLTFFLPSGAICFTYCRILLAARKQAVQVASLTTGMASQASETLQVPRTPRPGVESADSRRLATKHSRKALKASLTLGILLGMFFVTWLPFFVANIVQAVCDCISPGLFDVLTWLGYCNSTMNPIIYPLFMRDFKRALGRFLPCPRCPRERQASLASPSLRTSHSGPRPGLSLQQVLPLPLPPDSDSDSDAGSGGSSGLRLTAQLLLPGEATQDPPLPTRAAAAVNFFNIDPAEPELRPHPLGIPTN
Chain of 5-hydroxytryptamine receptor 2A (Homo sapiens) (P28223 whole entry): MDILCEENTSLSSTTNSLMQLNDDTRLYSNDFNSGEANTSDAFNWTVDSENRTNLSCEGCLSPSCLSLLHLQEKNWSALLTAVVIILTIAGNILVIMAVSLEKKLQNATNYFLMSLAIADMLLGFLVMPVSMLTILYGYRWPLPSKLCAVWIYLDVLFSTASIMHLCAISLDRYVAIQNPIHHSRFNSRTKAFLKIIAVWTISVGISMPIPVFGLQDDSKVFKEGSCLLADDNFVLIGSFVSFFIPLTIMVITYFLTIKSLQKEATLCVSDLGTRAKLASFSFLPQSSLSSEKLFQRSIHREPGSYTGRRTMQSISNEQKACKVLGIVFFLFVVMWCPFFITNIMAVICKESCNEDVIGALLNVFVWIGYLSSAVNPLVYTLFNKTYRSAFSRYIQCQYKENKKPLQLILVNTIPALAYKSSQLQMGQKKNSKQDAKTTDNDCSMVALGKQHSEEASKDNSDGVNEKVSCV
Chain of 5-hydroxytryptamine receptor 2B (Homo sapiens) (P41595 whole entry): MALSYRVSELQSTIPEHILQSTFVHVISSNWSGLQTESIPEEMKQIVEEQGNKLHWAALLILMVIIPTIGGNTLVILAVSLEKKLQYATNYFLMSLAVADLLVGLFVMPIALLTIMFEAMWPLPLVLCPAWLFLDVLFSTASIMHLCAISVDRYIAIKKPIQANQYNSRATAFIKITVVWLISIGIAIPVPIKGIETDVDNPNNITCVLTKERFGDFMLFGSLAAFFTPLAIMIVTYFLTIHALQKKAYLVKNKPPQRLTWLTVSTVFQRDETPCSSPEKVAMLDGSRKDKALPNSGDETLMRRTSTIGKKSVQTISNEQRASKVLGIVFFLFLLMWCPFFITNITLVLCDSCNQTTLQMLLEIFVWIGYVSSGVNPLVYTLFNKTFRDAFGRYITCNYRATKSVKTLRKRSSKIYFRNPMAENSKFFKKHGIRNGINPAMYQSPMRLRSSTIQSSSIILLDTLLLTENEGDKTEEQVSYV
Chain of 5-hydroxytryptamine receptor 7 (Homo sapiens) (P34969 whole entry): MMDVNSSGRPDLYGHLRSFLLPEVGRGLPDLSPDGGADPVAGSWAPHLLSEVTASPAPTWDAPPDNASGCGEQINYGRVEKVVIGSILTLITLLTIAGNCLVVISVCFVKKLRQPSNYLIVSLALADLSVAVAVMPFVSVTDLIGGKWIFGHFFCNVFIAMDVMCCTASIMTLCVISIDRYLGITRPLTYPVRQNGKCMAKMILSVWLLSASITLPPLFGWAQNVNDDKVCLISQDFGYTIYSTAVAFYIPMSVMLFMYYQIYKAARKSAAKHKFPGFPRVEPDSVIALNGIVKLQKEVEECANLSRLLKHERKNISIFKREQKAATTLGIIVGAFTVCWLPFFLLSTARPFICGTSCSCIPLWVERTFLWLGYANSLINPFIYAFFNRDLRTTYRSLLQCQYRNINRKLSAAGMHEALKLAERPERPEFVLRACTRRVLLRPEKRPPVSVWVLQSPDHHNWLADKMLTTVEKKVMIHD

In the case of `OC(CCN1CC=C(Cc2ccccc2)CC1)c1csc2ccccc12` (racemic), the half-life [1] is reported as 3.5 h, the inhibition [2] is reported as 14.5% and the Activity [3] is reported as “Dose-dependent effect”. For the same compound, the inhibition [4] was 33.5%, the AUC(0-inf) [5] was 1020 ng·h/mL and the Cmax [6] was 923 ng/mL. For the same compound, the inhibition [7] was 42.6%, the Activity [8] was 64% and the inhibition [9] was 16.8%. For the same compound, the inhibition [10] was 3.7%, the half-life [11] was 2.5 h and the inhibition [12] was 29.7%. It also gave an inhibition [13] of 45.3%, a bioavailability [14] of 55.8% and an Activity [15] of 51%. It also gave an AUC(0-inf) [16] of 5720 ng·h/mL, an inhibition [17] of 51.2% and a Tmax [18] of 0.5 h. For the same compound, the Cmax [19] was 653 ng/mL.
For `OC(CCN1CCC(O)(Cc2ccccc2)CC1)c1ccc(Cl)c(Cl)c1` (racemic), the half-life [1] was 2.9 h, the inhibition [2] was 4.9% and the Activity [3] was “Dose-dependent effect”. It also gave an inhibition [4] of 41.6%, an AUC(0-inf) [5] of 1230 ng·h/mL and a Cmax [6] of 897 ng/mL. For the same compound, the inhibition [7] was 0.9%, the Activity [8] was 64% and the inhibition [9] was 14.8%. For the same compound, the inhibition [10] was 16.5%, the half-life [11] was 2.3 h and the inhibition [12] was 19.2%. The inhibition [13] was 12.5%, the bioavailability [14] was 44.1% and the Activity [15] was 42%. It also gave an IC50 [20] of 8 µM, an AUC(0-inf) [16] of 5440 ng·h/mL and an inhibition [17] of 84.3%. For the same compound, the Tmax [18] was 0.7 h and the Cmax [19] was 750 ng/mL.
Compound `OC(CCN1CC=C(Cc2ccccc2)CC1)c1cc2ccccc2s1` (racemic) has an inhibition [2] of 6.1%, an inhibition [4] of 0.2% and an IC50 [21] of 9.65 µM. For the same compound, the inhibition [7] was 31.5%, the Activity [8] was 34% and the inhibition [9] was 53.7%. The inhibition [10] was 6.5%, the inhibition [12] was 43.5% and the inhibition [13] was 0.1%. For the same compound, the Activity [15] was 21% and the inhibition [17] was 0.8%.
In the case of `OC(CCN1CC=C(Cc2ccccc2)CC1)c1ccc(Cl)c(Cl)c1` (racemic), the inhibition [2] is reported as 33.5%, the inhibition [7] is reported as 4.8% and the Activity [8] is reported as 35%. The inhibition [9] was 1.9%, the inhibition [10] was 7.9% and the inhibition [12] was 0.5%. For the same compound, the inhibition [13] was 31.2%, the Activity [15] was 51% and the inhibition [17] was 35.6%.
In the case of `COc1ccc2cc(C(O)CCN3CC=C(Cc4ccccc4)CC3)ccc2c1Cl` (racemic), the Activity [3] is reported as “Dose-dependent effect”, the inhibition [7] is reported as 15.6% and the Activity [8] is reported as 57%. The inhibition [9] was -0.9%, the inhibition [10] was 12.9% and the inhibition [12] was 5.8%. For the same compound, the inhibition [13] was 10.6%, the Activity [15] was 42% and the inhibition [17] was 45.6%.
